Data on 1 compound can be found in ChEMBL document CHEMBL4354813, “Design, Synthesis, and Pharmacological Evaluation of Potent Positive Allosteric Modulators of the Glucagon-like Peptide-1 Receptor (GLP-1R)” (J Med Chem, 2020).

Active and inactive are the calls of the source. The calls are words filed in the database; no cut-off is given here.

Data set [1] addresses T1, Solute carrier organic anion transporter family member 1B1 (Homo sapiens, UniProt Q9Y6L6).
T1 sequence (Q9Y6L6 whole entry): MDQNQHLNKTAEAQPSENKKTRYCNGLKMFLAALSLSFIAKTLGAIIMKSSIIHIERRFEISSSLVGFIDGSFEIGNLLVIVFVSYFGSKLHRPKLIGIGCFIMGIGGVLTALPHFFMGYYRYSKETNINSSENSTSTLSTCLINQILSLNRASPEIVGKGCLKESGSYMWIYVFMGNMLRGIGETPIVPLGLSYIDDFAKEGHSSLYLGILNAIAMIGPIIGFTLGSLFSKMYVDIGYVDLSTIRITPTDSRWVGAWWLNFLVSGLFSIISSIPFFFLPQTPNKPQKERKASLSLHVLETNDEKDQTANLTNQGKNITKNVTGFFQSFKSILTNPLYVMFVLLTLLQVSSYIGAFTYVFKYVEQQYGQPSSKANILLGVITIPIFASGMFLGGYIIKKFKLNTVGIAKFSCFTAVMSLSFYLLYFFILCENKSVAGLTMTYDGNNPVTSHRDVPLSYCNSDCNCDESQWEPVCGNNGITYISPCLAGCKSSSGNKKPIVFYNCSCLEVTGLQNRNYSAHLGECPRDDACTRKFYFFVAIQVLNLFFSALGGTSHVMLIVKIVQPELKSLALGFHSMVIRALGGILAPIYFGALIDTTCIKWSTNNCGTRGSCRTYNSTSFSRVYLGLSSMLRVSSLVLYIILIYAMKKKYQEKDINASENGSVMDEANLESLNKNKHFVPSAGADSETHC
Nature of the data set: Substrate activity at human OATP1B1 expressed in HEK293 cells assessed as increase in compound uptake at 1 uM LC-MS/MS analysis. It is filed as ADME, cell-based. The following applies: hek293, 1 µM, TDE = time-dependent effect. In outline:
(§1)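 HEK-TR cells overexpressing hOATP1B1 or hOATP1B3, run in parallel with control HEK-TR cells, seeded at 1 x 10⁵ cells/well one day before. Time-dependent uptake of 1 μM compound in HBSS at 37 °C, quadruplicates. Uptake stopped with ice-cold buffer, cells washed, lysed and quantified by LC-MS/MS. Uptake ratio calculated against the control cells.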

The target of data set [2] is T2, Solute carrier organic anion transporter family member 1B3 (Homo sapiens, UniProt Q9NPD5).
T2 sequence (Q9NPD5 whole entry): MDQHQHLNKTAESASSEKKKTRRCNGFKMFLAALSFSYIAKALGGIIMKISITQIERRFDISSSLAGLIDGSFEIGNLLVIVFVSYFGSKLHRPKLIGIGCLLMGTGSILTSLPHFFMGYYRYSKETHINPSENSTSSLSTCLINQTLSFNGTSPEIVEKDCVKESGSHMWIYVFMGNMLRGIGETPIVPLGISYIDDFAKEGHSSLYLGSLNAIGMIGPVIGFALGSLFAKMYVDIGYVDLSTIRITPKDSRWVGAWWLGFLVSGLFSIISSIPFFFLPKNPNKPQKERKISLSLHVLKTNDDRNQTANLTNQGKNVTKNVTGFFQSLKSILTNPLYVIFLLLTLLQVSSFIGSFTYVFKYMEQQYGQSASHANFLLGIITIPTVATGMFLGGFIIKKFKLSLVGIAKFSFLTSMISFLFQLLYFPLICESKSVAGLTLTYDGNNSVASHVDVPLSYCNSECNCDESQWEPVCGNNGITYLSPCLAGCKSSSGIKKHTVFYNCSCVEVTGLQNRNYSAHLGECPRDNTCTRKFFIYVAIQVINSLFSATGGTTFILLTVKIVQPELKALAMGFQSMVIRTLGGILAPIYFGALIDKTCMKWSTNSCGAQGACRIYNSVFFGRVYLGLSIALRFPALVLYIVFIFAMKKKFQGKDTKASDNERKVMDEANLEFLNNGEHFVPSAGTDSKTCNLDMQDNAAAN
In words: Substrate activity at human OATP1B3 expressed in HEK293 cells assessed as increase in compound uptake at 1 uM LC-MS/MS analysis. It is filed as ADME, cell-based. The settings on record: hek293, 1 µM, TDE = time-dependent effect. The procedure, abridged:
as §1

Data set [3] concerns Mus musculus. In words: Suppression of blood glucose concentration in ob/ob C57Bl/6J mouse model of T2DM at 30 mg/kg, po in absence of OATP/MRP2 inhibitor rifampicin and/or GLP1(9-36)NH2 by oral glucose-tolerance test. Format: functional, organism-based. In outline:
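Male ob/ob mice aged 10–11 weeks, n=7, randomised on blood glucose and fasted overnight. Rifampicin 60 mg/kg p.o. 2.5 h before the oGTT, compound 30 mg/kg p.o. 1 h before, GLP1(9-36)NH2 i.p. 15 min before, each given as indicated. Glucose 2 g/kg orally. Tail-vein glucose by glucometer at 0, 15, 30, 60 and 90 min.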

Data set [4] deals with Mus musculus. Nature of the data set: Suppression of blood glucose concentration in GLP-1R (-/-) C57Bl/6J mouse model at 30 mg/kg, po dosed 1 hrs before test and treated with 60 mg/kg, po OATP/MRP2 inhibitor rifampicin 2.5 hrs prior to oral glucose-tolerance test. It is filed as functional, organism-based. In outline:
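GLP-1R-/- male mice aged 10 weeks, n=6, fasted overnight. Rifampicin 60 mg/kg p.o. 2.5 h before the oGTT, compound p.o. 1 h before, with or without GLP1(9-36)NH2 i.p. 15 min before. Glucose 2 g/kg orally. Tail-vein blood glucose by glucometer at 0, 15, 30, 60 and 90 min.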

Data set [5] can be described thus: Chemical stability in presence of GSH. It is filed as physicochemical.
Data set [6] is described as follows: Volume of distribution at steady state in C57Bl6 mouse at 3 mg/kg, iv administered as single dose measured up to 24 hrs ESI-LC/MS-MS analysis. It is filed as ADME, organism-based. The following applies: in vivo, read-out: Vdss. In outline: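 Single dose of 3 mg/kg i.v. in water/Glycoferol/Cremophor solution to female C57Bl6 mice (n=24) or male Wistar rats (n=3). In rats, rifampicin 40 mg/kg p.o. was given 2 h before dosing where indicated. Plasma sampled at 0.083–24 h. ESI-LC/MS-MS after acetonitrile precipitation. Non-compartmental analysis.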

The nature of data set [7]: Oral bioavailability in Wistar rat at 10 mg/kg administered as single dose treated 2 hrs after dosing with 40 mg/kg, po OATP/MRP2 inhibitor rifampicin and measured up to 24 hrs ESI-LC/MS-MS analysis. Format: ADME, organism-based. The settings on record: in vivo. In outline:
(§2)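 Male Wistar rats (n=3 per route) pretreated orally with rifampicin 40 mg/kg (0.6% methylcellulose, 0.5% Tween 80 in water) 2 h before compound, given 3 mg/kg i.v. in Glycoferol/Cremophor-water solution or 10 mg/kg p.o. wet-milled suspension. Plasma sampled up to 24 h; ESI-LC/MS-MS after acetonitrile precipitation (LOQ 1 ng/mL); noncompartmental analysis.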

Data set [8] is described as follows: AUClast in Wistar rat at 10 mg/kg, po administered as single dose treated 2 hrs after dosing with 40 mg/kg, po OATP/MRP2 inhibitor rifampicin and measured up to 24 hrs ESI-LC/MS-MS analysis. Further details: dose 10 mg/kg, time < 24 hr, route oral. Format: ADME, organism-based. The settings on record: in vivo. In outline:
as §2

Data set [9] is described as follows: Metabolic lability in human liver microsomes incubated up to 20 mins by LC-MS/MS analysis. (In general: Liver microsomes are a subcellular fraction often used to study metabolism.)

`CC(C)(C)OC(=O)n1c2c(c3ccccc31)C[C@H]1C(=O)N3C[C@@H](CC(=O)O)C[C@H]3[C@@H]2N1C(=O)CC1CCC(F)(F)CC1`: the Activity result in [1] and in [2] was “Tde” in each case. For the same compound, the outcome in the data set with Mus musculus [3] and with Mus musculus [4] was inactive. Further, in data set [5], the Stability was determined as 100%. Moreover, the Vd in data set [6] was found to be 0.934 L/kg. Further, in data set [7], the bioavailability – broadly, the share of a dose that reaches the circulation, judged against a reference dose that is usually intravenous – was determined as 100%. For the same compound, the AUC(0-t) (commonly exposure summed from dosing to a finite time, without extrapolation to infinity) at 24 h in [8] amounted to 7340 ng·h/mL. Besides, the metabolized at 20 min in data set [9] came out at 20%.
